Data set [1] addresses Serine/threonine-protein kinase WNK1 (Homo sapiens) (UniProt Q9H4A3). In words: Inhibition of WNK1 (unknown origin) assessed as remaining activity at 1 uM by Kinome scan method relative to control.
In data set [2] the target is Non-receptor tyrosine-protein kinase TNK1 (Homo sapiens) (UniProt Q13470). In words: Inhibition of TNK1 (unknown origin) assessed as remaining activity at 1 uM by Kinome scan method relative to control.
Data set [3] has as its target Aurora kinase A (Homo sapiens) (UniProt O14965). In words: Inhibition of AURKA (unknown origin) assessed as remaining activity at 1 uM by Kinome scan method relative to control. The gist of the method: (§1)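 Active-site-dependent competition-binding (KINOMEscan) panel of 468 kinases, test compound at 1 μM (from a 10 mM DMSO stock). Read-out is ctrl% = (test signal − positive control signal)/(negative control signal − positive control signal) × 100. DMSO is the negative control (100%) and a control compound is the positive control (0%). Lower ctrl% means tighter binding.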

Another data set deals with HepG2. In words: Inhibition of Flag-tagged MST1 D109A mutant (unknown origin) in human HepG2 cells assessed as MOB1 phosphorylation level at 3 uM by immunoblot analysis. It counts as cell-based. Background: In western blotting, separated proteins are transferred to a membrane and probed.
The target of data set [4] is Inhibitor of nuclear factor kappa-B kinase subunit epsilon (Homo sapiens) (UniProt Q14164). The experiment in a line: Inhibition of IKK-epsilon (unknown origin) assessed as remaining activity at 1 uM by Kinome scan method relative to control.
Data set [5] concerns the target Serine/threonine-protein kinase 24 (Homo sapiens, UniProt Q9Y6E0). The experiment in a line: Binding affinity to MST3 (unknown origin) assessed as dissociation constant.
In data set [6] the target is Myotonin-protein kinase (Homo sapiens) (UniProt Q09013). In words: Inhibition of DMPK (unknown origin) assessed as remaining activity at 1 uM by Kinome scan method relative to control.
Data set [7] has as its target Ephrin type-B receptor 1 (Homo sapiens) (UniProt P54762). The experiment in a line: Inhibition of EPHB1 (unknown origin) assessed as remaining activity at 1 uM by Kinome scan method relative to control.
Data set [8] addresses Ankyrin repeat and protein kinase domain-containing protein 1 (Homo sapiens) (UniProt Q8NFD2). In words: Inhibition of ANKK1 (unknown origin) assessed as remaining activity at 1 uM by Kinome scan method relative to control. The gist of the method: as §1
In data set [9] the target is Serine/threonine-protein kinase MARK1 (Homo sapiens) (UniProt Q9P0L2). The experiment in a line: Inhibition of MARK1 (unknown origin) assessed as remaining activity at 1 uM by Kinome scan method relative to control.
Data set [10] concerns the target Death-associated protein kinase 1 (Homo sapiens) (UniProt P53355). In words: Inhibition of DAPK1 (unknown origin) assessed as remaining activity at 1 uM by Kinome scan method relative to control. The gist of the method: (§2)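 Active-site-dependent competition-binding profiling (KINOMEscan) at 1 μM against a 468-kinase panel; compound supplied from a 10 mM DMSO stock. Read-out is ctrl% = (test signal − positive control signal)/(negative control signal − positive control signal) × 100. DMSO is the negative control (100%) and a control compound the positive control (0%). Lower ctrl% means tighter binding.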

The target in data set [11] is Mitogen-activated protein kinase kinase kinase 11 (Homo sapiens) (UniProt Q16584). The experiment in a line: Inhibition of MLK3 (unknown origin) assessed as remaining activity at 1 uM by Kinome scan method relative to control.
Mitogen-activated protein kinase kinase kinase 11 (Homo sapiens), sequence (Q16584 whole entry, looked up, the tested form may be a part): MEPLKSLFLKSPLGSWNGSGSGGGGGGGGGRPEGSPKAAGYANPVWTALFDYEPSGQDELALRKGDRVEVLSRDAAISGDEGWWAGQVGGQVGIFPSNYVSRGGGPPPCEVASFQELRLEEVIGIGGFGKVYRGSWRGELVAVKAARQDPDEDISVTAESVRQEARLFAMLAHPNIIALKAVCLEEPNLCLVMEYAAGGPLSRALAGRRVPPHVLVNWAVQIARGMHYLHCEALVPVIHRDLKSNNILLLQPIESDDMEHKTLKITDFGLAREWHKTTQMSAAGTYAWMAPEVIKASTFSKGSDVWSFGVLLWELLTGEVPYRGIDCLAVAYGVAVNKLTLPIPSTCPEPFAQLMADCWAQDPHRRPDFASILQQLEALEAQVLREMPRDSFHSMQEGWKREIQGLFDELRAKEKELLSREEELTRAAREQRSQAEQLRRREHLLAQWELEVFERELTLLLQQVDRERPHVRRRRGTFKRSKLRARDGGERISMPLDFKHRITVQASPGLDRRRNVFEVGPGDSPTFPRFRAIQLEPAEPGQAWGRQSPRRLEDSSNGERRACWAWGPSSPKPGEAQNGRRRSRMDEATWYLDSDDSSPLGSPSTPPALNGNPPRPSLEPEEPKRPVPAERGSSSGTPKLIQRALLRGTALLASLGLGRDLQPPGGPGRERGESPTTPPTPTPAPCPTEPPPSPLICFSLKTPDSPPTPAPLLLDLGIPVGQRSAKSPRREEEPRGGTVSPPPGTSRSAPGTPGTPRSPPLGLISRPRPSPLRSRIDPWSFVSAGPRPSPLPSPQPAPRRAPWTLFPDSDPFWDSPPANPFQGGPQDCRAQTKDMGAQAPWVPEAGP
For data set [12], the target named is Phosphatidylinositol 4-phosphate 3-kinase C2 domain-containing subunit beta (Homo sapiens) (UniProt O00750). The experiment in a line: Inhibition of PIK3C2B (unknown origin) assessed as remaining activity at 1 uM by Kinome scan method relative to control.
For data set [13], the target named is T1, Serine/threonine-protein kinase 4 (Homo sapiens, UniProt Q13043).
T1 sequence (Q13043 whole entry): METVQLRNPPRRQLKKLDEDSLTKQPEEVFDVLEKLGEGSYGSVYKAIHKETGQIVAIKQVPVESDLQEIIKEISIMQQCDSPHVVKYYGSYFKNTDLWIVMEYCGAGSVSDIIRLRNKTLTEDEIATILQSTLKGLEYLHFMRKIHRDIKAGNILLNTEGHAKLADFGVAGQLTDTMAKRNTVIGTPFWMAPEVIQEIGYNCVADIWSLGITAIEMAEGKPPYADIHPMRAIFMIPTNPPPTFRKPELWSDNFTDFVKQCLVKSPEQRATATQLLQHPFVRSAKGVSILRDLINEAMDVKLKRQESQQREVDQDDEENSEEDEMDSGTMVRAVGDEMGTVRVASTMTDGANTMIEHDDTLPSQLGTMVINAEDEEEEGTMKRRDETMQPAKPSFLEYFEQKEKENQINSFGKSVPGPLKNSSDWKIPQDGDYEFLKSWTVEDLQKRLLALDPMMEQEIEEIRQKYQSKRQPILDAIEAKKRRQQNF
The experiment in a line: Binding affinity to MST1 (unknown origin) assessed as dissociation constant.

The target in data set [14] is Insulin-like growth factor 1 receptor (Homo sapiens) (UniProt P08069). In words: Inhibition of IGF1R (unknown origin) assessed as remaining activity at 1 uM by Kinome scan method relative to control.
The nature of data set [15]: Acute toxicity in wild-type mouse assessed as cell proliferation in colon at 3 mg/kg,ip administrated daily for 7 days by Ki67 staining. It counts as organism-based. The note with it: in vivo, 168 h, time 7 day. The gist of the method: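 Wild-type mice received vehicle or 3 mg/kg i.p. daily for 7 days. Ki67 staining of sections from various tissues with quantification of positive cells, n = 6; means ± SD, Student's t test. Daily weights, physical activity and serum chemistry were also monitored.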

The target of data set [16] is Serine/threonine-protein kinase N2 (Homo sapiens) (UniProt Q16513). In words: Inhibition of PKN2 (unknown origin) assessed as remaining activity at 1 uM by Kinome scan method relative to control.
The target of data set [17] is Tyrosine-protein kinase Tec (Homo sapiens) (UniProt P42680). The experiment in a line: Inhibition of TEC (unknown origin) assessed as remaining activity at 1 uM by Kinome scan method relative to control.
Data set [18] concerns the target Mitogen-activated protein kinase 4 (Homo sapiens) (UniProt P31152). In words: Inhibition of ERK4 (unknown origin) assessed as remaining activity at 1 uM by Kinome scan method relative to control.
In data set [19] the target is Cyclin-dependent kinase 11B (Homo sapiens) (UniProt P21127). In words: Inhibition of CDC2L1 (unknown origin) assessed as remaining activity at 1 uM by Kinome scan method relative to control. The gist of the method: as §2
Data set [20] has as its target Mitogen-activated protein kinase kinase kinase 12 (Homo sapiens) (UniProt Q12852). The experiment in a line: Inhibition of DLK (unknown origin) assessed as remaining activity at 1 uM by Kinome scan method relative to control.
Data set [21] deals with Serine/threonine-protein kinase RIO3 (Homo sapiens) (UniProt O14730). The experiment in a line: Inhibition of RIOK3 (unknown origin) assessed as remaining activity at 1 uM by Kinome scan method relative to control.
The test system of data set [22] is Phosphatidylinositol 4,5-bisphosphate 3-kinase catalytic subunit alpha isoform (Homo sapiens), P42336 [E545A]. The experiment in a line: Inhibition of PIK3CA E545A mutant (unknown origin) assessed as remaining activity at 1 uM by Kinome scan method relative to control.
In data set [23] the target is Non-receptor tyrosine-protein kinase TYK2 (Homo sapiens, UniProt P29597). The experiment in a line: Inhibition of TYK2 JH1 domain (unknown origin) assessed as remaining activity at 1 uM by Kinome scan method relative to control.

Active and inactive are the calls of the source. The rule behind the calls is not given here.

Serine/threonine-protein kinase WNK1 (Homo sapiens), sequence (Q9H4A3 whole entry, looked up): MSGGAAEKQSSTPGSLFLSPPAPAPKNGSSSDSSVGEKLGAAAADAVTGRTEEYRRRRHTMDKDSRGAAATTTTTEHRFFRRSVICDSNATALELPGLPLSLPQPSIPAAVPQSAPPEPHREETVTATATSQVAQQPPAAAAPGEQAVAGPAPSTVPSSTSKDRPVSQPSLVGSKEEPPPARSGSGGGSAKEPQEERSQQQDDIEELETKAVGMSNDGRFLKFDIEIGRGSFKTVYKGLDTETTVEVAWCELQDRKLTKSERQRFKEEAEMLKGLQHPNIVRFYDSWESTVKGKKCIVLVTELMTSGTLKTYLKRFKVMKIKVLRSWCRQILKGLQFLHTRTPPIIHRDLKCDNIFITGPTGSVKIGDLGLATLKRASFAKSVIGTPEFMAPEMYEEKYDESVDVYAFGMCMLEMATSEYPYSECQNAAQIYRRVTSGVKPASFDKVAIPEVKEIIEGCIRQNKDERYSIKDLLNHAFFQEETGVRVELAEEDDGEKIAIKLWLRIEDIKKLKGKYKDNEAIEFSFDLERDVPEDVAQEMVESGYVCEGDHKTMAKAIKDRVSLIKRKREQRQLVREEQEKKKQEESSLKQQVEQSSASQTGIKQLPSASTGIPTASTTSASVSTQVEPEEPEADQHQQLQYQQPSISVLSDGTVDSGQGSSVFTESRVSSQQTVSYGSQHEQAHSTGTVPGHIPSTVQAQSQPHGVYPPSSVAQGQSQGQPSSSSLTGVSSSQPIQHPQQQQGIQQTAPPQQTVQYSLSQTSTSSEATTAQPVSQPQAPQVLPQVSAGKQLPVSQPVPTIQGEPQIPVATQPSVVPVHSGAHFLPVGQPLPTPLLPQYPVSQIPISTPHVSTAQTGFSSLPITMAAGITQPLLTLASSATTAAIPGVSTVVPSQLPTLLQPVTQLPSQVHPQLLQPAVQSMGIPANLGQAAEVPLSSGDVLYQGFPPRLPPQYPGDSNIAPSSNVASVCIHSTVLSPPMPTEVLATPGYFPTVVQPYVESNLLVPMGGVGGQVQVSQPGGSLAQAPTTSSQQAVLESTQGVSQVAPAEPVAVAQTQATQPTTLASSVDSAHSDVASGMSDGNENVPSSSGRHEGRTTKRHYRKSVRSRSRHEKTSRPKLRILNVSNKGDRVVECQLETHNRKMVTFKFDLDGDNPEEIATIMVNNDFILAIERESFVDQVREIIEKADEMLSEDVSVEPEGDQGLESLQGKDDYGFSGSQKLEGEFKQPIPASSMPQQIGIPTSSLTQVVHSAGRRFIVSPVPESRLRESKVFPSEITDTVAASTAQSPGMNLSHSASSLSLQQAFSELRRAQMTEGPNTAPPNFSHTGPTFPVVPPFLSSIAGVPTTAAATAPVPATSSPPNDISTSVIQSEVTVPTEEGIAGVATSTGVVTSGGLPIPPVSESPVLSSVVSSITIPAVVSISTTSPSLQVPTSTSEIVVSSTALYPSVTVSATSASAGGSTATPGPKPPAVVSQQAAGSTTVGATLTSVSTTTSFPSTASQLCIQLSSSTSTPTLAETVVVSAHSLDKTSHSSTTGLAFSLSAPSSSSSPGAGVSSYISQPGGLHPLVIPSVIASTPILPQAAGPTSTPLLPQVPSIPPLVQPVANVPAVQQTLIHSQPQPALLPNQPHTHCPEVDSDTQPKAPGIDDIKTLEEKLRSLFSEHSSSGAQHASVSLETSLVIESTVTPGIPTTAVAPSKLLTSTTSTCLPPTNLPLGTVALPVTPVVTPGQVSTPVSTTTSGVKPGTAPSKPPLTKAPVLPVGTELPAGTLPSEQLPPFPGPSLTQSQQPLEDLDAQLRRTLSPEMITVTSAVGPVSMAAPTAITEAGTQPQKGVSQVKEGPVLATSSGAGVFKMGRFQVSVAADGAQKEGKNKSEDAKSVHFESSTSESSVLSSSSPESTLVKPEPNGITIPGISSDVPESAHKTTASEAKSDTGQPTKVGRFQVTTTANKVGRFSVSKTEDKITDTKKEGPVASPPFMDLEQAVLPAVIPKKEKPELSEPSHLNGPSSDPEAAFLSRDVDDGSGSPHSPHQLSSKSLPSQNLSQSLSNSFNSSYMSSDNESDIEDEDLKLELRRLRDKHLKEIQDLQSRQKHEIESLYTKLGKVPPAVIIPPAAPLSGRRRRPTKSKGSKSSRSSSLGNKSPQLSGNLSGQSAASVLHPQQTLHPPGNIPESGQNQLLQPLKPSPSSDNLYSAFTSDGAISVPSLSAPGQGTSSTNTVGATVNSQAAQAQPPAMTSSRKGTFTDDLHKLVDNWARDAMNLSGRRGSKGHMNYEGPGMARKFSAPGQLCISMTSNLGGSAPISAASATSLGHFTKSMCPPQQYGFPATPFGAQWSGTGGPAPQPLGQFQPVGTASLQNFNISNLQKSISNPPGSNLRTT
Ankyrin repeat and protein kinase domain-containing protein 1 (Homo sapiens), sequence (Q8NFD2 whole entry, the tested form may be a part): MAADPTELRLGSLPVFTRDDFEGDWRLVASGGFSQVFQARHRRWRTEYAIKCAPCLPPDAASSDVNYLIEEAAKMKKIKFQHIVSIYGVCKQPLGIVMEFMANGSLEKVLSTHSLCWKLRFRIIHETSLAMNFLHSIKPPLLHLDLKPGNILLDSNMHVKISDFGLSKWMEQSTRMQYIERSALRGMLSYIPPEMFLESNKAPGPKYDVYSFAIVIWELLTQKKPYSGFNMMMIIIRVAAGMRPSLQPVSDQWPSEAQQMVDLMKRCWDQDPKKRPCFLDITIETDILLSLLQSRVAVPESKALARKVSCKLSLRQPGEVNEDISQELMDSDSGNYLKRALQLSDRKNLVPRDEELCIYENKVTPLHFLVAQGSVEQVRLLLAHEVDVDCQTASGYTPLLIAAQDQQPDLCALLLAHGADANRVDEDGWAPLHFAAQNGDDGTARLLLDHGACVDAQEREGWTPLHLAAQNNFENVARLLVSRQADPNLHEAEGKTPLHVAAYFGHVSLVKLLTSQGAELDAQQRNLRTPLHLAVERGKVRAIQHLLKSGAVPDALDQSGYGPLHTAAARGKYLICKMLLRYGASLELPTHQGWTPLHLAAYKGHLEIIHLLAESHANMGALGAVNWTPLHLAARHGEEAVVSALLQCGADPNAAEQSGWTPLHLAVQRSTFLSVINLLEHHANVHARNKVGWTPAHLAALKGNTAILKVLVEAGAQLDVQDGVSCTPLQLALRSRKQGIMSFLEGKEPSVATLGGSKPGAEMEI
Ephrin type-B receptor 1 (Homo sapiens), sequence (P54762 whole entry, the tested form may be a part): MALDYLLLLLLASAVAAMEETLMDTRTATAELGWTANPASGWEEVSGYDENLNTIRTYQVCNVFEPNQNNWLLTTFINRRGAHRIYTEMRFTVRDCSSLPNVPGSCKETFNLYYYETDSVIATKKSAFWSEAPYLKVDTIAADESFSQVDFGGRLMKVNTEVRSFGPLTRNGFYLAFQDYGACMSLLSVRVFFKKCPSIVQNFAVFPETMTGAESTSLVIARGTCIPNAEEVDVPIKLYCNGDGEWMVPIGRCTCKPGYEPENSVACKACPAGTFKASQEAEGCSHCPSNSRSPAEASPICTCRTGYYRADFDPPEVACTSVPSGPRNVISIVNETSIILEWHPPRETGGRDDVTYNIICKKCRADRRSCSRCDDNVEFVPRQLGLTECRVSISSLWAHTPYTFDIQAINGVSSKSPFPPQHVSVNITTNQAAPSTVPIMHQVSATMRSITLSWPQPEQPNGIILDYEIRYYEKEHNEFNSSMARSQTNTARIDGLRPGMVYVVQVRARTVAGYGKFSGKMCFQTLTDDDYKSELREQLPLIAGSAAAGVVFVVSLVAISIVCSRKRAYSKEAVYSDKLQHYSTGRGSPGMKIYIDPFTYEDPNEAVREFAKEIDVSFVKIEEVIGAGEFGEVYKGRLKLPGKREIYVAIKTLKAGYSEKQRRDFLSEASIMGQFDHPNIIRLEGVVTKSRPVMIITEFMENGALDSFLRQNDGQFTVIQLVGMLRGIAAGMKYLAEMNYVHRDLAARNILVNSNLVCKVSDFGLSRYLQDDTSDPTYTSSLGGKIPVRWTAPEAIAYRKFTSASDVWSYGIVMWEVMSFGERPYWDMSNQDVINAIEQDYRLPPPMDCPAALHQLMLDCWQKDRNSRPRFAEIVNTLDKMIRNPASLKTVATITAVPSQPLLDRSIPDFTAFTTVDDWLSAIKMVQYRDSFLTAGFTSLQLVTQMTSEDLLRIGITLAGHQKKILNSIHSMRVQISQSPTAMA

A word on the Kd: it is the concentration at which binding is half-saturated. Consider `CN1C(=O)c2sccc2N(C)c2nc(Nc3ccc(S(N)(=O)=O)cc3)ncc21`, for which the Activity in data set [1] came to 97%; in data set [2] it was 69%; in data set [3], 0.05%; in [4], 86%; in data set [6] it was 100%; in data set [7] it was 100%. For the same molecule, the Activity in [8] was found to be 41%; in [9], 92%; in data set [10], 91%; in data set [11], 100%; in data set [12] it was 100%; in data set [14], 94%. Also, the Activity result in data set [15] is “Non-Toxic”; in [16], 94%; in data set [17], 100%; in data set [18], 80%; in [19], 85%; in [20] it was 85%. Further, the Activity in data set [21] worked out at 100%; in [22], 81%; in data set [23], 2.7%. Also, in the data set on HepG2, the inhibition entry is “Active”. For the same molecule, the Kd stood at 0.018 µM in [5] and 0.017 µM in data set [13].

The values above are taken from ChEMBL document CHEMBL5705905, “Pharmacological targeting of kinases MST1 and MST2 augments tissue repair and regeneration” (Sci Transl Med, 2016).
